An excerpt weighted towards active compounds, which were near 2.5% of everything screened.
HGIII-sPLA2 inh = human group III sPLA2 inhibitors, primary screen, biochemical, QFRET, BODIPY PC-A2 liposome substrate; Group 3 secretory phospholipase A2 (Homo sapiens), Q9NZ20; actives 0.56% (n = 370,000); inhibition, % at 12.2 µM; AID 743126, 2013; QFRET BODIPY PC-A2 liposome hydrolysis, fluorescence;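 active means inhibition above mean plus 3 SD of compounds lying within the high and low control bounds, cut at about 19% in these data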
Granule exo inh = LAMP-1 surface exposure blockers, TALL-104 cells – cell-based, flow cytometry, MLPCN library, primary screen | TALL-104 LAMP-1 surface exposure; cells stimulated with thapsigargin and PMA | inhibition, % at 10 µM | actives 0.66% (n = 360,000);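 active means inhibition above about 55%, limit read from the data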
Bfl-1 A1 inh = caspase 3/7 activation in MEF A1-2A-BIM cells, primary screen, A1 inhibitor project, cell-based, luminescence, HTS; caspase activation, % (test concentration not listed); Caspase-Glo 3/7 luminescence, 3 h; percent of clofoctol response, vehicle zero; AID 2462, 2010; actives 0.066% (n = 330,000);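 active means over half of replicate activation scores above 10%, or exactly half above 10 with the replicate mean above 10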
MC4R antag cAMP = MC4R antagonists of cAMP signaling, primary screen, cell-based, TR-FRET, antagonist arm of biased-ligand search; actives 0.48% (n = 360,000); Melanocortin receptor 4 (Homo sapiens), P32245; MC4R-expressing cells, MTII-stimulated cAMP, LANCE TR-FRET; AID 540295, 2011; inhibition, % at 6.5 µM;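 active means inhibition above its plate's cutoff, the mean of tested wells on that plate plus 3 SD, cut at about 29% in these data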
Target sequence (P32245 whole entry, looked up): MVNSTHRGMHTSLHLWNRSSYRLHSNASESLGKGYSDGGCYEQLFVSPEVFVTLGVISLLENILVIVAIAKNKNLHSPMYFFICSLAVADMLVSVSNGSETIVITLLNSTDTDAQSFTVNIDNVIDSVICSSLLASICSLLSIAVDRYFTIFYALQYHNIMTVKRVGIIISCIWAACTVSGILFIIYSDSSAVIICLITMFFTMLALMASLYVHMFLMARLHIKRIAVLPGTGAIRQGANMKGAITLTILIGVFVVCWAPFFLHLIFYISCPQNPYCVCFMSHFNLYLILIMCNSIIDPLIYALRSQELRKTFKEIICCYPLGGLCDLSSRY
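Material: U2OS-MC4R stable cell line | Reagent: Melanotan II challenge after compound preincubation | Doses: One concentration, 6.5 µM nominal | Incubation: 30-min compound preincubation, 1-h Melanotan II challenge, 1-h detection, room temperature | Signal: TR-FRET cAMP assay | Replicates: One well per compound, no replicates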
MC4R ag barr = MC4R agonists recruiting beta-arrestin, primary screen, cell-based, luminescence, agonist arm of biased-ligand search | Melanocortin receptor 4 (Homo sapiens), P32245 | U2OS MC4R beta-arrestin complementation; percent of melanotan II response, DMSO zero | activation, % at 8.9 µM | actives 0.98% (n = 360,000);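 active means activation above a per-plate cutoff, the mean activation of sample wells on that plate plus 3 SD, cut at about 8% in these data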
NTR1 agonist = agonists of human NTR1, primary screen, imaging, U2OS cells, beta-arrestin-GFP, high content | AID 493036, 2011 | NTR1-U2OS beta-arrestin-GFP spot imaging, agonist mode | actives 0.17% (n = 330,000) | Neurotensin receptor type 1 (Homo sapiens), P30989 | activation, % at 20 µM;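 active means activation at or above 40% of the spot to cytoplasm intensity ratio, with at least 20 cells analyzed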
MC4R barr conf = MC4R beta-arrestin agonists, retest, confirmation, cell-based, luminescence, U2OS; shares compounds with MC4R ag barr; U2OS MC4R beta-arrestin recruitment; scaled DMSO 0%, Melanotan II 100%; activation, % at 8.9 µM; actives 31% (n = 2,400);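 active means mean activation across replicates above the hit cutoff set in the earlier primary screen, cut at about 8% in these data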
MOR-DOR barr ag = agonists of MOR-DOR heterodimerization, counter-screen for MC4R biased agonist project, cell-based, luminescence; shares compounds with MC4R ag barr; U2OS PathHunter beta-arrestin, beta-gal luminescence; percent of deltorphin B response, DMSO zero; activation, % at 9.2 µM; actives 5.8% (n = 2,400); AID 602194, 2012;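 active means mean activation across replicates exceeds the hit threshold derived in the earlier primary screen, cut at about 18% in these data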
Numbers stand for hits.

`COc1ccc(CC(N)c2csc(NC(=O)NCCc3ccccc3)n2)cc1` (stereo not given) gave HGIII-sPLA2 inh inactive, Granule exo inh inactive, MC4R antag cAMP inactive and MC4R ag barr inactive.
`COc1ccccc1NC(=S)NC(=O)c1ccc(-c2ccc(Cl)cc2)o1` gave HGIII-sPLA2 inh inactive, Granule exo inh inactive, Bfl-1 A1 inh inactive, MC4R antag cAMP inactive, MC4R ag barr 20, NTR1 agonist inactive, MC4R barr conf inactive and MOR-DOR barr ag inactive.
Cc1sc(NC(=O)CSc2nnc(COc3ccc(Cl)cc3)n2C)c(C#N)c1C was read as HGIII-sPLA2 inh inactive, Granule exo inh inactive, Bfl-1 A1 inh inactive, MC4R antag cAMP inactive, MC4R ag barr 11.3, NTR1 agonist inactive, MC4R barr conf inactive and MOR-DOR barr ag inactive.
Screening Cc1cccc(/C=N/n2c(-c3ccccc3)n[nH]c2=S)c1O returned HGIII-sPLA2 inh inactive, Granule exo inh inactive, Bfl-1 A1 inh inactive, MC4R antag cAMP inactive, MC4R ag barr inactive and NTR1 agonist inactive.
CN(C)c1ccc(NC(=S)OC2CCC23CCC(c2ccccc2)CC3)cc1 (stereo not given) was read as HGIII-sPLA2 inh inactive.
For C[C@@H]1CN([C@@H](C)CO)C(=O)c2cccc(NC(=O)Nc3cccc4ccccc34)c2O[C@H]1CN(C)S(=O)(=O)c1ccc(Cl)cc1 the results were HGIII-sPLA2 inh inactive.
`COc1cc2nc(N3CCN(c4cc(C)ccc4C)CC3)nc(N)c2cc1OC` gave HGIII-sPLA2 inh inactive, Granule exo inh inactive, Bfl-1 A1 inh inactive, MC4R antag cAMP inactive, MC4R ag barr 12.1, NTR1 agonist inactive, MC4R barr conf 9.8 and MOR-DOR barr ag 20.7.
Screening CCCN1C(=O)C(=O)c2cc(Cl)ccc21 returned HGIII-sPLA2 inh inactive, Granule exo inh inactive, Bfl-1 A1 inh inactive, MC4R antag cAMP inactive, MC4R ag barr inactive and NTR1 agonist inactive.
For COc1ccccc1-c1sc2ccccc2c1-c1ccc(OCCN2CCCCC2)cc1 the results were Granule exo inh inactive, MC4R antag cAMP inactive, MC4R ag barr inactive and NTR1 agonist inactive.
Screening O=C(COC(=O)c1cc(Br)ccc1O)Nc1ccc2c(c1)OCO2 returned HGIII-sPLA2 inh inactive, Granule exo inh inactive, Bfl-1 A1 inh inactive, MC4R antag cAMP inactive, MC4R ag barr 10, NTR1 agonist inactive, MC4R barr conf inactive and MOR-DOR barr ag inactive.
COc1ccc(-c2nc(C(N)=O)c3[nH]c(=O)n(-c4cccc(Cl)c4)c3n2)cc1OC was read as HGIII-sPLA2 inh inactive, Granule exo inh inactive, MC4R antag cAMP inactive, MC4R ag barr 12.9, MC4R barr conf 10.8 and MOR-DOR barr ag inactive.
`CSc1cccc(NC(=O)/C=C/c2cccc(Cl)c2)c1` gave HGIII-sPLA2 inh inactive, Granule exo inh inactive, Bfl-1 A1 inh inactive, MC4R antag cAMP inactive, MC4R ag barr inactive and NTR1 agonist inactive.
`CC(=O)n1cc(Nc2ccccc2C(=O)O)c2ccccc21` gave HGIII-sPLA2 inh inactive, Granule exo inh inactive, Bfl-1 A1 inh inactive, MC4R antag cAMP inactive, MC4R ag barr inactive and NTR1 agonist inactive.
`CCOC(=O)CC[C@@]1(C(=O)OCC)C[C@@H](CC(=O)NCc2ccc(C)o2)C(=O)N2CCCC=C21` gave HGIII-sPLA2 inh inactive.
Screening N=C1C(c2nc(-c3ccc(F)cc3)cs2)=C(O)CN1Cc1ccc(Cl)cc1 returned HGIII-sPLA2 inh inactive, Granule exo inh inactive, Bfl-1 A1 inh inactive, MC4R antag cAMP inactive, MC4R ag barr 13.8, NTR1 agonist inactive, MC4R barr conf inactive and MOR-DOR barr ag inactive.
COc1cccc([C@@H](NC(=O)C(F)(F)F)[C@@H]2CCCC=C2c2ccccc2)c1 was read as HGIII-sPLA2 inh inactive.
Screening COC[C@@H]1CCCN1c1ccc2c(c1)O[C@H]1CCN(C1)S2(=O)=O returned HGIII-sPLA2 inh inactive.
`COc1ccc(N2CC(O)=C(c3nc(-c4ccc(F)cc4)cs3)C2=N)cc1OC` gave HGIII-sPLA2 inh inactive, Granule exo inh inactive, Bfl-1 A1 inh inactive, MC4R antag cAMP inactive, MC4R ag barr inactive and NTR1 agonist inactive.
For Cc1cc(S(=O)(=O)N2CCOCC2)ccc1OCC(=O)Nc1ccc(F)c(Cl)c1 the results were HGIII-sPLA2 inh inactive, Granule exo inh inactive, Bfl-1 A1 inh inactive, MC4R antag cAMP inactive, MC4R ag barr 16, NTR1 agonist inactive, MC4R barr conf inactive and MOR-DOR barr ag inactive.
`CCOC(=O)c1ccc(NC(=O)CSc2nnc(COc3ccccc3)n2C)cc1` gave HGIII-sPLA2 inh inactive, Granule exo inh inactive, Bfl-1 A1 inh inactive, MC4R antag cAMP inactive, MC4R ag barr 11.4, NTR1 agonist inactive, MC4R barr conf inactive and MOR-DOR barr ag inactive.
For NS(=O)(=O)c1ccc(CCNC(=O)CSc2ccsc2[N+](=O)[O-])cc1 the results were HGIII-sPLA2 inh inactive, Granule exo inh inactive, Bfl-1 A1 inh inactive, MC4R antag cAMP inactive, MC4R ag barr inactive and NTR1 agonist inactive.
Screening O=C1N/C(=C/c2cccn2-c2ccccc2)C(=O)N1Cc1ccc(F)cc1 returned HGIII-sPLA2 inh inactive, Granule exo inh inactive, Bfl-1 A1 inh inactive, MC4R antag cAMP inactive, MC4R ag barr 17.0, NTR1 agonist inactive, MC4R barr conf inactive and MOR-DOR barr ag inactive.
COc1ccccc1CNCC(O)Cn1c2ccccc2c2ccccc21 (stereo not given) was read as HGIII-sPLA2 inh inactive, Granule exo inh 87, Bfl-1 A1 inh inactive, MC4R antag cAMP inactive, MC4R ag barr 10, NTR1 agonist inactive, MC4R barr conf 21 and MOR-DOR barr ag 21.
For COc1ccc(-c2csc(C3=C(O)CN(Cc4ccc(Cl)cc4)C3=N)n2)cc1OC the results were HGIII-sPLA2 inh inactive, Granule exo inh inactive, Bfl-1 A1 inh inactive, MC4R antag cAMP inactive, MC4R ag barr 102.5, NTR1 agonist inactive, MC4R barr conf 21.3 and MOR-DOR barr ag inactive.
Screening O=C(CCN1C(=O)/C(=C/c2ccccc2)SC1=S)Nc1cccnc1 returned HGIII-sPLA2 inh inactive, Granule exo inh inactive, Bfl-1 A1 inh inactive, MC4R antag cAMP inactive, MC4R ag barr 11.2, NTR1 agonist inactive, MC4R barr conf inactive and MOR-DOR barr ag inactive.

Source: PubChem (several laboratories)
